Hits are enriched below; roughly 2.3% of the tested compounds scored in any of these assays.
TRPC4 PAM: allosteric potentiators of mouse TRPC4 channel; 0.42% of 310,000 active; HEK293 TRPC4beta/mu-opioid, DAMGO EC20, Fluo-4 Ca2+ flux; active compounds read high; B-score at 10 µM; Q9QUQ5;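 active = B-score of calcium response area above 5 SD of library B-scores, with initial fluorescence ratio within 5 SD of library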;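 also: B-score of integrated fluorescence ratio over time as area under calcium response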
TRPC6 activator: activators of mouse TRPC6 channel. HEK293-TRPC6 membrane potential dye fluorescence; active compounds read high. B-score at 10 µM. 0.13% of 310,000 active. AID 2550;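 active = B-score of the integrated fluorescence ratio above library mean plus 3 SD, and starting fluorescence ratio within library mean plus 5 SD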;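 also: higher score means more depolarization so channel activation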
Target sequence (Q61143 whole entry, looked up): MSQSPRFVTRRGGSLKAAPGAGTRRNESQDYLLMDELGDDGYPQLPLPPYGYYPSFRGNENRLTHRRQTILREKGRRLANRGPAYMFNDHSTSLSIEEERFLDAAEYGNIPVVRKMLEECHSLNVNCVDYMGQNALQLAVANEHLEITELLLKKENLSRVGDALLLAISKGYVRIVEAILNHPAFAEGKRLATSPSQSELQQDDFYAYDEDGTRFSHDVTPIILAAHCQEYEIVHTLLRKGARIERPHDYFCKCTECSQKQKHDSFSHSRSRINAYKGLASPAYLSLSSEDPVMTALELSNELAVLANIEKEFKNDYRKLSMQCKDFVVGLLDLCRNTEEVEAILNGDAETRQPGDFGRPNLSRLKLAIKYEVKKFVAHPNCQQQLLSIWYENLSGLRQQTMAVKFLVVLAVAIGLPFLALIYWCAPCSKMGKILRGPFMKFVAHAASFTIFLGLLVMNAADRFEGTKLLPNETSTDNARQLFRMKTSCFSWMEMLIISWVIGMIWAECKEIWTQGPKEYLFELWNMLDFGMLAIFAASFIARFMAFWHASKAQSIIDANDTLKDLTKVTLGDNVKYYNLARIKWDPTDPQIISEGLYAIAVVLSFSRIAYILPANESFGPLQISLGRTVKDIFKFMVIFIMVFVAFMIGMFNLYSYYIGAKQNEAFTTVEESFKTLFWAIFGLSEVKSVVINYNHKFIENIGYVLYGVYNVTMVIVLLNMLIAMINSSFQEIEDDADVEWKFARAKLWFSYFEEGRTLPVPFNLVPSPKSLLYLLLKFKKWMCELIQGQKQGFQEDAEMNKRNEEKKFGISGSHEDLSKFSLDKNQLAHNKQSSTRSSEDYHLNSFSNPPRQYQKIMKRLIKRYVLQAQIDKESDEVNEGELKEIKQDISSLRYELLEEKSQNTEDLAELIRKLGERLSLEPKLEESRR
TRPC4 agonist: opens the mouse TRPC4 cation channel; AID 2237; HEK293 TRPC4beta/mu-opioid, Fluo4 calcium fluorescence; active compounds read high; 0.49% of 310,000 active; B-score at 10 µM; Q9QUQ5;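 active = B-score above 5 SD of library B-scores, and initial fluorescence ratio not above library mean plus 5 SD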;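 also: positive B-score marks a calcium rise read as TRPC4 activation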
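System – HEK293 cells stably co-expressing mouse TRPC4beta and mu-opioid receptor · Signal – Fluo4 calcium-sensitive dye fluorescence, kinetic, 1 Hz baseline · Benchmarks – buffer (low) and maximal DAMGO (high) · Read-out – B score of integrated fluorescence ratio per well · Incubation – dye loading 45 min room temperature, 110 s kinetic read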
TRPC4 inh: inhibitors of mouse TRPC4 channel; Q9QUQ5; 0.39% of 300,000 active; HEK293 TRPC4beta/mu-opioid, DAMGO-evoked Fluo4 calcium flux; active compounds read low; B-score at 10 µM; AID 2247;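 active = B-score over 3 SD under the library average, no early fluorescence shift, positive overall ratio signal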
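Assay system – HEK293 line stably carrying TRPC4beta and mu-opioid receptor · Doses – single dose · Detection – Fluo4 calcium-dye fluorescence, kinetic read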
TRPC6 inhibitor: blocks the mouse TRPC6 cation channel; HEK293-TRPC6, membrane potential dye, ACh-evoked depolarization; active compounds read low; B-score at 10 µM; 1.1% of 310,000 active; AID 2553; Q61143;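 active = B-score under library mean minus 3 SD, initial fluorescence not abnormally high, positive integrated signal ratio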;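 also: B-score derived from integrated fluorescence ratio over the kinetic read; more negative B-score means stronger inhibition of depolarization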
TRPC4 spec 2: mouse TRPC4 off-target activity of TRPC6 inhibitors, second screen; shares compounds with TRPC6 inhibitor; HEK293 TRPC4/MOR, membrane potential dye fluorescence; channel activated by saturating DAMGO dose; inhibition, % at 10 µM; 42% of 920 active; AID 2776;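 active = compounds whose fluorescence signal differed from control wells by over 3 SD, either direction, in both duplicate plates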
TRPC4 spec: tests whether TRPC6 inhibitors also affect mouse TRPC4; activity change, negative = inhibition, % at 10 µM; 61% of 920 active; HEK293 TRPC4/mu-opioid, membrane potential fluorescence; shares compounds with TRPC6 inhibitor; AID 2777;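 active = rise or fall in signal beyond 3 SD of buffer-only wells in both replicate plates, either sign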;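 also: integrated kinetic ratio of fluorescence range over baseline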
HEK293 MPD ctr 2-1: parental HEK293 nonspecific activity of TRPC6 inhibitors, second screen; parental HEK293 membrane potential dye fluorescence; maximal acetylcholine challenge after compound addition; 31% of 920 active; shares compounds with TRPC6 inhibitor; signal change vs control, % at 10 µM; AID 2779;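 active = membrane potential signal moving either way by over 3 SD of the maximum-effect control, in both duplicate plates, meaning non-specific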
HEK293 MPD ctr-1: counter-screen for TRPC6 inhibitors: effect in parental HEK293 cells | shares compounds with TRPC6 inhibitor | AID 2780 | membrane potential signal change, % at 10 µM | 60% of 920 active | parental HEK293 membrane potential dye fluorescence;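 active = membrane potential signal shifting up or down by more than 3 SD of buffer-only wells, on both duplicate plates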
HEK293 MPD ctr-2: parental HEK293 nonspecific activity of TRPC6 modulators; shares compounds with TRPC6 inhibitor; membrane potential dye fluorescence; AID 488924; 51% of 2,400 active; membrane potential signal change, % at 10 µM;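 active = membrane potential signal moves up or down beyond 5 SD from buffer-only wells, on both duplicate plates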
HEK293 MPD ctr 2-2: second counter-screen for TRPC6 modulators: effect in parental HEK293 cells. 14% of 2,400 active. inhibition, % at 10 µM. membrane potential dye fluorescence; after compound, maximal acetylcholine stimulation. shares compounds with TRPC6 inhibitor. AID 488926;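 active = membrane potential signal drops by more than 5 SD from the mean control signal, in both duplicate plates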;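 also: plate controls were acetylcholine ECmax control wells for no effect and buffer only wells for full effect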
TRPC4 ctr mod: tests whether TRPC6 modulators also affect mouse TRPC4; shares compounds with TRPC6 inhibitor; HEK293 TRPC4/mu-opioid, membrane potential fluorescence; percent change from control (negative = decrease, positive = increase), % at 10 µM; 69% of 2,400 active; AID 488927;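 active = membrane potential signal moved up or down beyond 5 SD of buffer control wells, in both duplicate plates, actives on both sides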;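 also: plate controls were assay buffer wells for no effect and DAMGO maximal-effect wells for full effect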
TRPC4/MOR inh 2: mouse TRPC4 off-target activity of TRPC6 modulators, second screen; shares compounds with TRPC6 inhibitor; AID 488928; 55% of 2,400 active; inhibition, % at 10 µM; HEK293 TRPC4/mu-opioid, membrane potential dye fluorescence; stimulated with maximal-effect DAMGO;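 active = drop in membrane potential signal beyond 5 SD of the control wells in both duplicate plates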;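 also: TRPC4 counter screen for TRPC6 hits run under conditions tuned for TRPC6 not TRPC4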
TRPC6 block conf: mouse TRPC6 inhibitor confirmation; HEK293-TRPC6, membrane potential dye, ACh-evoked depolarization; 43% of 3,300 active; inhibition, % at 10 µM; shares compounds with TRPC6 inhibitor;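 active = fluorescence ratio falls more than 5 SD below the full-stimulation control mean, in both duplicate runs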;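 also: integrated fluorescence ratio of peak minus minimum over baseline after agonist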
TRPC6 act confirm: confirmation of mouse TRPC6 activators | 11% of 2,800 active | HEK293-TRPC6 membrane potential dye fluorescence, FDSS | AID 488961 | shares compounds with TRPC6 inhibitor | activation, % at 10 µM;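 active = ratio signal rise beyond 5 SD above unstimulated control wells' mean, seen in both duplicate runs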;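 also: plate controls were buffer EC0 wells for no effect and acetylcholine ECmax response for full effect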
* marks the source's active call; other numbers are inactive results; i = inactive; / = no result given; + = active, no number.

SMILES | TRPC4 PAM | TRPC6 activator | TRPC4 agonist | TRPC4 inh | TRPC6 inhibitor | HEK293 MPD ctr-2 | HEK293 MPD ctr 2-2 | TRPC4 ctr mod | TRPC4/MOR inh 2 | TRPC6 block conf | TRPC6 act confirm | others
CN1C(=O)C(N=Nc2ccccc2C(=O)O)N(C)C1=S (stereo not given) | i | 20* | i | i | i | 438%* | i | 80%* | i | i | 198%*
O=C(CN1CC[n+]2c(-c3ccccc3)csc21)c1ccc(Br)cc1 | i | i | i | i | i | / | / | / | / | / | /
COc1ccc(Nc2ncnc3ccccc23)cc1 | i | i | i | i | i | / | / | / | / | / | /
CCCCC(CC)Cn1c(N)c(C#N)c2nc3ccccc3nc21 (stereo not given) | i | i | i | i | -6* | i | i | i | i | i | i
S=C1N(c2ccccc2)C(c2ccc(Cl)cc2)N2CCCN12 (stereo not given) | i | i | i | i | -8.7* | / | / | / | / | 68%* | i | TRPC4 spec 2=i;TRPC4 spec=i;HEK293 MPD ctr 2-1=30%*;HEK293 MPD ctr-1=i
CC(C)N1CCC2(CC1)N=C(c1ccc3c(c1)OCO3)CC(c1cc(Cl)ccc1O)N2 (stereo not given) | i | i | i | i | -7.1* | / | / | / | / | i | i | TRPC4 spec 2=34%*;TRPC4 spec=i;HEK293 MPD ctr 2-1=i;HEK293 MPD ctr-1=i
O=C(O)Cc1sc(Nc2cccc3ccccc23)nc1-c1ccc(Cl)cc1 | i | i | i | i | i | / | / | / | / | / | /
CCOC(=O)c1c(C)n(C)c2ccc(O)c(CN3CCC(C)CC3)c12 | i | i | i | i | -9.4* | -140%* | i | -18%* | 73%* | 64%* | i
Cc1cc(/N=C/C=C2\N(C)c3ccccc3C2(C)C)n(CCC#N)n1 | i | i | i | i | i | / | / | / | / | / | /
Cc1nc2c(C)cccc2c2c1CCS2 | i | i | i | i | i | / | / | / | / | / | /
COc1cc(OC)c(C(=O)N(CCc2ccccc2)Cc2ccccc2)cc1OC | i | i | i | i | -6.9* | / | / | / | / | i | i | TRPC4 spec 2=i;TRPC4 spec=15%*;HEK293 MPD ctr 2-1=i;HEK293 MPD ctr-1=9.0%*
COc1ccc(C2C(C(=O)Nc3ccc4c(c3)OCCO4)c3ccccc3C(=O)N2C)cc1 (stereo not given) | i | i | i | i | i | / | / | / | / | / | /
COc1ccc(N(C)C(=O)c2cn(C)c(=O)c3cc(OC)c(OC)cc23)cc1 | i | i | i | i | i | / | / | / | / | / | /
Cc1nn(CC(=O)O)c(C)c1Cl | i | i | i | i | -11* | i | i | i | i | i | i
Cc1ccc(O)c(C(=O)c2cc(C#N)c(=O)n(-c3nccs3)c2)c1 | i | 31* | i | i | i | 435%* | i | 164%* | 58%* | i | 86%*
CCOc1cc(/C=C2\SC(=NC)N(C)C2=O)cc(Cl)c1OC(C)=O | i | i | i | i | -5* | i | i | i | i | i | i
O=C(CCNC(=O)C1CCN(S(=O)(=O)c2ccc(F)cc2)CC1)NCc1ccccc1 | i | i | i | i | i | / | / | / | / | / | /
Cc1nnc(SCC(=O)NC2CCCCC2)n(N)c1=O | i | i | i | i | i | / | / | / | / | / | /
O=C(NNc1ccc(C(F)(F)F)cc1[N+](=O)[O-])c1ccc(NS(=O)(=O)c2ccc(F)cc2)cc1 | i | i | i | i | -5.4* | -112%* | i | -26%* | 62%* | 64%* | i
COc1cc(C(=O)Nc2ccc(N(C)C)cc2)cc(OC)c1OC | i | i | i | i | -6.4* | i | i | i | i | i | i
COc1cccc(OC)c1CC1SC(=O)NC1=O (stereo not given) | i | i | i | i | i | / | / | / | / | / | /
O=C(CCCSc1nnc(-c2cccs2)n1CC1CCCO1)c1ccccc1 (stereo not given) | i | i | i | i | -5.2* | 186%* | i | 34%* | i | i | /
O=C(NCCc1ccccc1)C1CCC(CNc2nc(=S)[nH]c3ccccc23)CC1 (stereo not given) | i | i | i | i | i | / | / | / | / | / | /
CCN(CC)CCC(O)(c1ccccc1)C1CCCCC1 (stereo not given) | i | i | i | i | i | / | / | / | / | / | /
Cc1cc(N2CCN(C)CC2)ccc1NC(=O)c1ccc(-c2ccc(Cl)cc2)o1 | i | i | 50* | i | -9* | / | / | / | / | 67%* | i | TRPC4 spec 2=16%*;TRPC4 spec=2.7%*;HEK293 MPD ctr 2-1=i;HEK293 MPD ctr-1=-334%*
SMILES | TRPC4 PAM | TRPC6 activator | TRPC4 agonist | TRPC4 inh | TRPC6 inhibitor | HEK293 MPD ctr-2 | HEK293 MPD ctr 2-2 | TRPC4 ctr mod | TRPC4/MOR inh 2 | TRPC6 block conf | TRPC6 act confirm | others
O=C(c1cc2nc(-c3ccco3)cc(C(F)(F)F)n2n1)N1CCN(Cc2ccccc2)CC1 | i | i | i | i | -6.7* | / | / | / | / | i | i | TRPC4 spec 2=i;TRPC4 spec=5.7%*;HEK293 MPD ctr 2-1=227%*;HEK293 MPD ctr-1=2.3%*
CC(=O)N1CCN(Cc2nc3cc(NC(=O)c4cccc(Br)c4)ccc3n2C)CC1 | i | i | i | i | i | / | / | / | / | / | /
CCN(CC)CCCNC(=O)CCC(=O)Nc1ccc2nc(N3CCC(C)CC3)cc(C)c2c1 | i | i | i | i | -6.1* | 136%* | i | 22%* | i | i | /
O=c1c([N+](=O)[O-])c(NCCN2CCCCCC2)c2ccccc2n1-c1ccccc1 | i | i | i | i | -6.3* | i | i | -16%* | 80%* | 50%* | i
CCOC(=O)C1(CCOc2ccccc2)CCN(Cc2ccccc2O)CC1 | i | i | i | i | i | / | / | / | / | / | /
O=S(=O)(c1cccc2cccnc12)N1CCCCC1 | i | i | i | i | i | / | / | / | / | / | /

Assay outcomes (PubChem BioAssay)
